ChEMBL document CHEMBL4270537, “Design and biological evaluation of novel triaryl pyrazoline derivatives with dioxane moiety for selective BRAFV600E inhibition” (Eur J Med Chem, 2018)

What was measured:
[1] = test system: A-375; test: Cell cycle arrest in human A375 cells assessed as accumulation at G1 phase at 10 uM after 24 hrs by propidium iodide staining based flow cytometry (reference value: 73.6%); assay type: functional
[2] = molecular target: RAF proto-oncogene serine/threonine-protein kinase (Homo sapiens, UniProt P04049, Y340D/Y341D); test: Inhibition of recombinant human GST-tagged c-RAF (306 to 648 residues) Y340D/Y341D mutant expressed in baculovirus expression system using recombinant human full length N-terminal His-tagged MEK1 as substrate preincubated for 1 hr followed by substrate addition measured after 25 mins
[3] = test system: WM 266-4; test: Antiproliferative activity against human WM266.4 cells after 48 hrs by MTT assay; assay type: functional; details: WM 266-4, 48 h
How it was run: (§1)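 MTT reduction assay. Cell lines grown to log phase in DMEM with 10% FBS (A375 in DMEM with sodium pyruvate added), seeded at 10⁴ cells/well in 96-well plates. Three replicate wells per concentration, each assay run three times, GI50 averaged.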

[4] = test system: A-375; test: Induction of apoptosis in human A375 cells assessed as viable cells at 2 uM after 48 hrs by Annexin V-FITC/PI staining based flow cytometry (reference value: 89.4%); assay type: functional; details: A-375, 48 h, read-out: Activity
[5] = test system: A-375; test: Induction of apoptosis in human A375 cells assessed as necrotic cells at 5 uM after 24 hrs by Annexin V-FITC/PI staining based flow cytometry (reference value: 1.61%); assay type: functional
[6] = molecular target: Mitogen-activated protein kinase 14 (Homo sapiens, UniProt Q16539); test: Inhibition of N-terminal flag-tagged p38alpha (unknown origin) expressed in baculovirus expression system using MBP as substrate preincubated for 5 mins followed by substrate addition measured after 60 mins in presence of [gamma-32P]ATP by topcount scintillation method
How it was run: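 Baculovirus-expressed N-terminal FLAG-tagged kinases in 25 mM HEPES pH 7.5, 10 mM Mg acetate, 1 mM DTT, 0.5 µM ATP plus [γ-³²P]ATP, 50 µL. p38α: 100 ng enzyme, MBP substrate. JNK1: 10 ng enzyme, 1 µg c-Jun. Compound and enzyme preincubated 5 min, ATP started the reaction, 60 min at 30 °C. Stopped with 10% TCA, filtered, washed with 3% phosphoric acid, counted by TopCount.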

[7] = test system: A-375; test: Induction of apoptosis in human A375 cells assessed as late apoptotic cells at 2 uM after 48 hrs by Annexin V-FITC/PI staining based flow cytometry (reference value: 3.61%); assay type: functional
How it was run: (§2)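 Apoptosis time course. A375 cells in 24-well plates (about 10⁵/well) at 2 µM for 0, 24, 48 and 72 h. Harvested by trypsin, washed in PBS, stained 15 min at room temperature in the dark with Annexin V-FITC/PI, analysed by flow cytometry.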

[8] = test system: A-375; test: Cell cycle arrest in human A375 cells assessed as accumulation at S phase at 2 uM after 72 hrs by propidium iodide staining based flow cytometry (reference value: 21.3%); assay type: functional
[9] = test system: A-375; test: Induction of apoptosis in human A375 cells assessed as viable cells at 2 uM after 24 hrs by Annexin V-FITC/PI staining based flow cytometry (reference value: 89.4%); assay type: functional; details: A-375, 24 h, read-out: Activity
[10] = test system: A-375; test: Cell cycle arrest in human A375 cells assessed as accumulation at G1 phase at 2 uM after 24 hrs by propidium iodide staining based flow cytometry (reference value: 73.6%); assay type: functional
[11] = test system: A-375; test: Antiproliferative activity against human A375 cells after 48 hrs by MTT assay; assay type: functional; details: A-375, 48 h; how it was run: as §1
[12] = test system: A-375; test: Induction of apoptosis in human A375 cells after 24 to 72 hrs by Annexin V-FITC/PI staining based flow cytometry; assay type: functional, cell-based; how it was run: as §2
[13] = test system: A-375; test: Effect on total MEK1/2 protein level in human A375 cells after 30 mins by Western blot analysis; assay type: ADME, cell-based; details: a-375, 0.5 h
How it was run: (§3)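 Western blot. Cells rinsed in cold PBS, lysed 30 min on ice in RIPA with protease inhibitors (1:100), cleared at 12,000 g, 4 °C. Protein measured by BCA, resolved by SDS-PAGE, transferred to PVDF, blocked in skim milk. Primary antibodies 1:500 overnight at 4 °C; secondary 1:5000 for 1 h at room temperature.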

[14] = Effect on total MEK1/2 protein level in human WM1361 cells after 30 mins by Western blot analysis; assay type: ADME, cell-based; details: 0.5 h; how it was run: as §3
[15] = test system: A-375; test: Cell cycle arrest in human A375 cells assessed as accumulation at G1 phase at 2 uM after 48 hrs by propidium iodide staining based flow cytometry (reference value: 73.6%); assay type: functional
[16] = test system: A-375; test: Induction of apoptosis in human A375 cells assessed as early apoptotic cells at 20 uM after 24 hrs by Annexin V-FITC/PI staining based flow cytometry (reference value: 5.45%); assay type: functional
[17] = test system: A-375; test: Cell cycle arrest in human A375 cells assessed as accumulation at S phase at 2 uM after 48 hrs by propidium iodide staining based flow cytometry (reference value: 21.3%); assay type: functional

Mitogen-activated protein kinase 14, sequence (Q16539 whole entry): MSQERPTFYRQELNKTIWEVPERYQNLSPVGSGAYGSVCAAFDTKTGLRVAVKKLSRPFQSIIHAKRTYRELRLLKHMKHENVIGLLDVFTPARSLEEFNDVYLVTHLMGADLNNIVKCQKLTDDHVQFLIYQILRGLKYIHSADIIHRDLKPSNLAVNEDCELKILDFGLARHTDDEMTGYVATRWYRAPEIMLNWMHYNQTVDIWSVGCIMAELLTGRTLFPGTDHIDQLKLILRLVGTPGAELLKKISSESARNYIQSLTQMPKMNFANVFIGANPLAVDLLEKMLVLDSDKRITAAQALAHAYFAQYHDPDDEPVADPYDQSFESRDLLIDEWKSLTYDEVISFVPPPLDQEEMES
RAF proto-oncogene serine/threonine-protein kinase, sequence (P04049 whole entry Y340D/Y341D, the tested form may be a part): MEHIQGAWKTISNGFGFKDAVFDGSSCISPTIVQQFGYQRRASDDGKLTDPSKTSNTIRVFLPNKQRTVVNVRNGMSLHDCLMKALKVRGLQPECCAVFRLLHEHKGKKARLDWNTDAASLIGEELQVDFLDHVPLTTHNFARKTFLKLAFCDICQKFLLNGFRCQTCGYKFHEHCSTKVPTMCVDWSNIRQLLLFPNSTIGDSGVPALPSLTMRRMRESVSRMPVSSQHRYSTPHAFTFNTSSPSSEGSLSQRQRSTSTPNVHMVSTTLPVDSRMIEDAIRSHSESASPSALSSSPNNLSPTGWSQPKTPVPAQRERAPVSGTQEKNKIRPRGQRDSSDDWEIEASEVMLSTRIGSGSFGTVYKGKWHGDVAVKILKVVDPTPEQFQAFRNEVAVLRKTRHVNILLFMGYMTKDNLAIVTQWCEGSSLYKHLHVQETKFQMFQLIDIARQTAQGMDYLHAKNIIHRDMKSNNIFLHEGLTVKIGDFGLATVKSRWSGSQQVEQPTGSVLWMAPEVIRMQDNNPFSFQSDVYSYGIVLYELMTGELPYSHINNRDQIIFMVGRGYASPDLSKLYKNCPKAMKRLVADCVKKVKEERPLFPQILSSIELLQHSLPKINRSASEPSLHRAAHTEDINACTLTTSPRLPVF

Compound `COc1cccc(C2=NN(C(=S)Nc3ccccc3)C(c3ccc4c(c3)OCCO4)C2)c1` (configuration not stated) has an Activity [1] of 68.1%, an IC50 [2] of over 200 µM and a GI50 [3] of 1.38 µM. It also gave a viability at 2 µM [4] of 74.5%, an Activity [5] of 3.6% and an IC50 [6] of over 200 µM. For the same compound, the Activity [7] was 5.37%, the Activity [8] was 27.6% and the viability at 2 µM [9] was 80.8%. For the same compound, the Activity [10] was 72.4%, the GI50 [11] was 0.52 µM and the Activity [12] was “Dose-dependent effect”. For the same compound, the Activity [13] was “Non-Toxic”, the Activity [14] was “Non-Toxic” and the Activity [15] was 58.8%. For the same compound, the Activity [16] was 49.6% and the Activity [17] was 26.2%.
